The source made the active and inactive calls. The calls are words filed in the database; no cut-off is given here.

Experimental findings from ChEMBL document CHEMBL1147050, “Small-molecule agonists for the glucagon-like peptide 1 receptor” (Proc Natl Acad Sci U S A, 2007) are described below.

Assay [1] addresses T1, Glucagon-like peptide 1 receptor (Homo sapiens, UniProt P43220). Description: Increase in [125I]GLP1 binding to human GLP1 receptor expressed in BHK cells. The class given is cell-based. The method, boiled down: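 BHK-cell plasma membranes expressing human GLP-1 receptor with 125I-GLP-1(7–36)amide tracer (50,000 cpm/well) in 25 mM Hepes, 0.1% BSA, pH 7.4; final DMSO 4.4%. Incubated 1 h at 37°C, then vacuum filtration and one wash. Nonspecific binding defined with 1 μM GLP-1; triplicates; curves fitted as one-site competition.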

The species entered for assay [2] is Mus musculus. Description: Induction of 10 mM glucose-induced insulin release in CD1 GLP1 receptor knockout mouse pancreatic islets at 100 nM. The class given is functional.
The species entered for assay [3] is Mus musculus. Put plainly: Induction of 3 mM glucose-induced insulin release in CD1 wild type mouse pancreatic islets at 1000 nM. It is filed as functional. The method, boiled down:
(§1)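 Adult CD1 wild-type mouse islets were isolated by collagenase digestion, cultured overnight in RPMI 1640 with 10% newborn calf serum, and perifused the next day. Columns held 30 islets, run at 37 °C and 0.30 ml/min in pH 7.4 Hepes buffer with albumin. After 30 min basal perifusion at 3 mM glucose, glucose was 3 mM from 0–60 min, then 10 mM. Agent was present 10–70 min (final DMSO ≤0.1%). Three groups of 30 islets, mean ± SEM.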

The species named for assay [4] is Mus musculus. Put plainly: Induction of 10 mM glucose-induced insulin release in CD1 GLP1 receptor knockout mouse pancreatic islets at 1000 nM. It is filed as functional. The method, boiled down: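 Islets came from CD1 GLP-1 receptor knockout mice, isolated by collagenase and cultured overnight, then perifused at 37 °C, 0.30 ml/min, 30 islets per column. After 30 min at 3 mM glucose, glucose was 3 mM from 0–30 min, then 10 mM. Agents were present 10–60 min, with DMSO ≤0.1% and a 10 μM imidazoline control. Three groups of 30 islets, mean ± SEM.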

Assay [5] is filed under the species Mus musculus. Description: Induction of 3 mM glucose-induced insulin release in CD1 wild type mouse pancreatic islets at 100 nM. The class given is functional. The method, boiled down:
as §1

In assay [6] the target is T1, Glucagon-like peptide 1 receptor. Description: Agonist activity at human GLP1 receptor expressed in BHK cells assessed as cAMP accumulation. It is filed as functional, cell-based. For orientation: Cyclic AMP is a second messenger, typically raised through Gs and lowered through Gi signalling.
The species named for assay [7] is Mus musculus. Description: Induction of 10 mM glucose-induced insulin release in CD1 wild type mouse pancreatic islets at 100 nM. It is filed as functional. The method, boiled down:
as §1

Assay [8] has as its system Pancreas. Description: Induction of 10 mM glucose-induced insulin release in Sprague-Dawley rat pancreas at 10 uM. It is filed as functional, tissue-based. Summed up: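 Pancreas from male SD rats perfused at 37°C with oxygenated Krebs Ringer containing 0.25% BSA, 4% Dextran T-70 and 2 mM calcium, total flow 1.9 ml/min. Compound (final DMSO 0.25%) given at t = 20–40 min with 10 mM glucose; insulin release followed; two to three experiments, mean ± SD.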

Assay [9] is filed under the species Mus musculus. Description: Induction of 10 mM glucose-induced insulin release in CD1 wild type mouse pancreatic islets at 1000 nM. It is filed as functional. The method, boiled down: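 Islets from adult CD1 mice isolated by collagenase and cultured overnight in RPMI 1640 with 10% newborn calf serum. Groups of 30 islets perifused at 37°C, 0.30 ml/min, in Hepes-bicarbonate buffer with albumin. Glucose 3 mM from 0–60 min, then 10 mM; compound added at 10 min and removed at 70 min. Final DMSO ≤0.1%. Three groups per condition.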

Assay [10] deals with T2, Glucagon-like peptide 2 receptor (Homo sapiens) (UniProt O95838).
T2 sequence (whole entry): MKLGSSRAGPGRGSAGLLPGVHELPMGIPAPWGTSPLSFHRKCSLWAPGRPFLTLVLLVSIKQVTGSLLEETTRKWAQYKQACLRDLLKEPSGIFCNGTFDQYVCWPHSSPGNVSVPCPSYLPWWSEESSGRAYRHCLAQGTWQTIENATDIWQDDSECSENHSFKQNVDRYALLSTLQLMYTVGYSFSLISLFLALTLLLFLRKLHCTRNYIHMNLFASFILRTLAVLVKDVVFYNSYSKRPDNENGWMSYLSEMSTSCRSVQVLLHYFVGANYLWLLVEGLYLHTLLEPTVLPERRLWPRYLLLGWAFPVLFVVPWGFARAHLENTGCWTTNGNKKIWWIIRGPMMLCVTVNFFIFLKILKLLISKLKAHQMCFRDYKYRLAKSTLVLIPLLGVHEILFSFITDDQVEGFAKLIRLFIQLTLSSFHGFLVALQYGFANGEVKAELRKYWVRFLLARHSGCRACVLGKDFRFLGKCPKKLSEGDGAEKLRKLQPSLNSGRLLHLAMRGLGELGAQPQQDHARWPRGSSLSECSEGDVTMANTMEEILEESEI
Description: Agonist activity at human GLP2 receptor expressed in BHK cells assessed as cAMP accumulation. The class given is functional, cell-based.

Assay [11] has as its target T3, Gastric inhibitory polypeptide receptor (Homo sapiens) (UniProt P48546).
T3 sequence (whole entry): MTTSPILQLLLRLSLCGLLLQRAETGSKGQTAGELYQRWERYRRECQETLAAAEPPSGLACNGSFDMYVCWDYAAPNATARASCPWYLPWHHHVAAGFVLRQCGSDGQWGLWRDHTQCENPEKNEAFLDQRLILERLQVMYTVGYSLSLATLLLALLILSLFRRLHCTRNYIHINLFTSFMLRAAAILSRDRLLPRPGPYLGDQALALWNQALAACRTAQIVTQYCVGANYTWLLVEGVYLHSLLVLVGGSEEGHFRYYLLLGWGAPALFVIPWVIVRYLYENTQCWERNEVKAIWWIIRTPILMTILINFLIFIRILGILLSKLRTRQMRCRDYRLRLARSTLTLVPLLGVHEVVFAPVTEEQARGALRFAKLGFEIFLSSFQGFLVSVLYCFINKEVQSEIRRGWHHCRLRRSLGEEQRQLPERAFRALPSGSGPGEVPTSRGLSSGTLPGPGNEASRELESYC
Put plainly: Agonist activity at human GIP receptor expressed in BHK cells assessed as cAMP accumulation. It is filed as functional, cell-based.

In assay [12] the target is Glucagon receptor (Homo sapiens) (UniProt P47871). Description: Agonist activity at human glucagon receptor expressed in BHK cells assessed as cAMP accumulation. It is filed as functional, cell-based.
Sequence of Glucagon receptor (Homo sapiens) (P47871 whole entry): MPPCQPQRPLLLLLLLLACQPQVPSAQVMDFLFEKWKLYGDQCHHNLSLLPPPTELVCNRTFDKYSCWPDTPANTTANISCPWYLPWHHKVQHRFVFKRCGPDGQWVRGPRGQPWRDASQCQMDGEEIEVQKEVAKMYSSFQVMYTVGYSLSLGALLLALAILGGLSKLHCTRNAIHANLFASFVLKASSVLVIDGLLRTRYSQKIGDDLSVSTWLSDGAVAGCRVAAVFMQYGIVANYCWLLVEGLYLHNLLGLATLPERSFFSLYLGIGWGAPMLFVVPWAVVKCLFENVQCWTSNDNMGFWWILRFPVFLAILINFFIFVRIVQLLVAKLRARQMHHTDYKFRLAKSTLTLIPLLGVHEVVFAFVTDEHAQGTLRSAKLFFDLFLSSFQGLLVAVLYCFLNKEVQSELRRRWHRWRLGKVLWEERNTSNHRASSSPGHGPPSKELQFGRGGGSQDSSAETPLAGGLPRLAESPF

T1 sequence (P43220 whole entry): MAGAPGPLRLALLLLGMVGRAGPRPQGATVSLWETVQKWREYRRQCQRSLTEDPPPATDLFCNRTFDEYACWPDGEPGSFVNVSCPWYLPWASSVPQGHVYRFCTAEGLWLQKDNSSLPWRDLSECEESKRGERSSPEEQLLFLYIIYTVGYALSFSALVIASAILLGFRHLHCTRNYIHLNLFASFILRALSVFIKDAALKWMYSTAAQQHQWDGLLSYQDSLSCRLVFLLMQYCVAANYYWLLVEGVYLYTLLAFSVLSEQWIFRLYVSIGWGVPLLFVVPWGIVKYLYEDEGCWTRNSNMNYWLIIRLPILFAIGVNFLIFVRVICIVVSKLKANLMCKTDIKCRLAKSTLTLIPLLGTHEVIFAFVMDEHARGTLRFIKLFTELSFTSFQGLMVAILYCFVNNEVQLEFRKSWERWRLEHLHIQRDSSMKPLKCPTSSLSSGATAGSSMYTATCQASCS

`CC(C)(C)Nc1nc2cc(Cl)c(Cl)cc2nc1S(C)(=O)=O`: the result in assay [1], in assay [8] and in [9] was Active. In addition, the outcome in assay [2], in [3], in [4], in assay [5] and in assay [7] was inactive. Also, the EC50 – broadly, the concentration needed to bring the measured effect to its halfway point – in [6] came out at 101 nM.
Turning to `Cc1cnc(Sc2nc3cc(Cl)c(Cl)cc3nc2C(F)(F)F)s1`, the outcome in assay [10], in assay [11] and in assay [12] was inactive. Besides, the Activity entry in assay [1] is “Dose-dependent effect”. Moreover, the EC50 in assay [6] is 1400 nM.
Turning to `CC[C@H](C)[C@H](NC(=O)[C@H](Cc1ccccc1)NC(=O)[C@H](CCC(=O)O)NC(=O)[C@H](CCCCN)NC(=O)[C@H](C)NC(=O)[C@H](C)NC(=O)[C@H](CCC(N)=O)NC(=O)CNC(=O)[C@H](CCC(=O)O)NC(=O)[C@H](CC(C)C)NC(=O)[C@H](Cc1ccc(O)cc1)NC(=O)[C@H](CO)NC(=O)[C@H](CO)NC(=O)[C@@H](NC(=O)[C@H](CC(=O)O)NC(=O)[C@H](CO)NC(=O)[C@@H](NC(=O)[C@H](Cc1ccccc1)NC(=O)[C@@H](NC(=O)CNC(=O)[C@H](CCC(=O)O)NC(=O)[C@H](C)NC(=O)[C@@H](N)Cc1c[nH]cn1)[C@@H](C)O)[C@@H](C)O)C(C)C)C(=O)N[C@@H](C)C(=O)N[C@@H](Cc1c[nH]c2ccccc12)C(=O)N[C@@H](CC(C)C)C(=O)N[C@H](C(=O)N[C@@H](CCCCN)C(=O)NCC(=O)N[C@@H](CCCN=C(N)N)C(=O)NCC(=O)O)C(C)C`, the outcome in [2], in assay [3], in [4] and in [5] was inactive. Also, in assay [7], the result was Active.
